Data set [1] deals with recombinant hpol κ. The note with it: cited from earlier work.
The test system of data set [2] is hpol κ-proficient HAP-1 cells. Nature of the data set: Clonogenic survival assay. The class given is cell-based, human. The note with it: 250 μM TMZ alone, 1 h, 10 days culture.
The subject of data set [3] is hpol κ-proficient HAP-1 cells. Nature of the data set: Alkaline comet assay. In kind it is cell-based, human. The note with it: 100 μM TMZ alone, 1 h. The method in brief: (§1)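 100 000 HAP-1 cells per well, test compound 0.5 μM alone or with alkylating agent (100 μM), 1 h; DMSO control. Cells embedded in low-melting agarose (200–300 per well), lysed 1 h, alkaline unwinding (200 mM NaOH, 1 mM EDTA) 20 min RT, electrophoresis 21 V, 30 min, 4 °C, SYBR Gold stain. Read-out is % DNA in tail per cell; ≥20 cells per replicate, three biological replicates, mean ±SD.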

For data set [4], the system named is hpol κ-deficient HAP-1 cells. As to the kind of experiment: Alkaline comet assay. The note with it: 100 μM TMZ alone, 1 h. The class given is cell-based, human. Put shortly: as §1
Data set [5] has as its system hpol κ-deficient HAP-1 cells. As to the kind of experiment: Clonogenic survival assay. The class given is cell-based, human. The note with it: 250 μM TMZ alone.

On to `CC(C)c1ccc2c(c1)c(SC(C)(C)C)c(CC(C)(C)C(=O)O)n2Cc1ccc(Cl)cc1` [MK-886], for which the IC50 entry in data set [1] was “tens of micromolar”.

`Cn1nnc2c(C(N)=O)ncn2c1=O` [TMZ, temozolomide, reference compound]: the results for the “colonies formed relative to untreated cells” value in data set [2] and in data set [5] were ~ 75% and “less than 50%”, respectively. Also, in data set [3], the “DNA damage (% DNA in tail) over untreated cells” value is reported as “approximately sevenfold”. Besides, the “DNA damage (% DNA in tail) over control” value in data set [4] is on record as “significantly greater amount of DNA damage over control”.

As for `CCOc1nc2cccc(C(=O)OC(C)OC(=O)OC3CCCCC3)c2n1Cc1ccc(-c2ccccc2-c2nn[nH]n2)cc1` (stereo not drawn) [candesartan, candesartan cilexetil], the IC50 entry in data set [1] is “tens of micromolar”.

(Values after paper PMC7357868 (ACS chemical biology, 2019).)
